Test results from ChEMBL document CHEMBL4428107 (Bioorg Med Chem, 2016).

How the values were obtained:
Histone deacetylase 2 = Histone deacetylase 2 (Homo sapiens, UniProt Q92769); assay: Inhibition of full length recombinant human HDAC2 expressed in baculovirus expression system using fluorogenic peptide RHKK(Ac) as substrate by fluorescence assay
HCT-116 = assay: Antiproliferative activity against human HCT116 cells assessed as reduction in cell viability after 72 hrs by MTS-PMS assay; format: functional; conditions: Homo sapiens, HCT-116, 72 h
How it was run: (§1)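 MTS-PMS viability test. Cells were seeded at 3,000/well and left 24 h at 37 °C, 5% CO2, then exposed to compound for 72 h. Screening was at 50 μM for HCT116 and MCF-7 and […], with final DMSO ≤1%. MTS:PMS was mixed 20:1, added for 3 h, and absorbance read at 490 nm. At least two independent runs were done, each in triplicate.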

MCF7 = assay: Antiproliferative activity against human MCF7 cells assessed as reduction in cell viability after 72 hrs by MTS-PMS assay; conditions: MCF7, 72 h
MDA-MB-231 = assay: Antiproliferative activity against human MDA-MB-231 cells assessed as reduction in cell viability after 72 hrs by MTS-PMS assay; format: functional; conditions: MDA-MB-231, 72 h; how it was run: as §1
MOLT-4 = assay: Antiproliferative activity against human MOLT4 cells assessed as reduction in cell viability after 70 hrs by Quanti-blue assay; format: functional; conditions: Homo sapiens, MOLT-4, 70 h
How it was run: (§2)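 Quanti-Blue viability kit. HuT-78 and Molt-4 cells were grown in RPMI-1640 and seeded at 10^5 cells/mL. Compounds were screened at 50 μM for 70 h, with detection reagent present for the final 2 h. Fluorescence was read at ex 530/em 590 nm. IC50 from dose-response came from linear regression. Three independent runs.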

HuT78 = assay: Antiproliferative activity against human HUT78 cells assessed as reduction in cell viability after 70 hrs by Quanti-blue assay; format: functional; conditions: Homo sapiens, HuT78, 70 h; how it was run: as §2
[1] = Antiproliferative activity against human PBMC assessed as reduction in cell viability after 70 hrs by Quanti-blue assay; format: cell-based
How it was run: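 QB fluorescence viability assay; hPBMCs purified by density centrifugation from purchased human blood, stored frozen, resuspended in RPMI-1640 with 10% heat-inactivated FBS, HEPES, pyruvate, non-essential amino acids and BME; seeded at 10^6 cells/mL. Compounds at 50 μM, 70 h plus 2 h with detection reagent; λex 530/λem 590 nm. Three independent repeats.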

[2] = Immunomodulatory activity in human TALL-104 cells assessed as effect on degranulation by measuring augmentation of CD3-stimulated anti-LAMP fluorescence at 100 uM preincubated for 30 mins followed by anti-LAMP addition and incubated for 50 mins in the dark by flow cytometric analysis relative to control; format: functional

Sequence of Histone deacetylase 2 (Q92769 whole entry): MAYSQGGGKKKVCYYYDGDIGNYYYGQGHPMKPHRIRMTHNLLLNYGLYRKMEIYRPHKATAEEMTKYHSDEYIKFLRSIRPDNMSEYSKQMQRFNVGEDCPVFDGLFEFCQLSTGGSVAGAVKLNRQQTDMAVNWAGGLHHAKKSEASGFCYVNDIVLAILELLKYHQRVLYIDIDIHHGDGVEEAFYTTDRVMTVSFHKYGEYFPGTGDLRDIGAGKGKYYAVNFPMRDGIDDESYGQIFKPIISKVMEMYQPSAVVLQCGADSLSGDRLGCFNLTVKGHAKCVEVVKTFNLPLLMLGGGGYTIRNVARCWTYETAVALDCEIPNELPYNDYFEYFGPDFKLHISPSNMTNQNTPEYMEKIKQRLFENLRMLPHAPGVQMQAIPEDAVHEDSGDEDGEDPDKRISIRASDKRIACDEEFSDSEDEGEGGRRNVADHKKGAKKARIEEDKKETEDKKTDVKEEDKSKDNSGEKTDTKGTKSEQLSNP

Row | SMILES | IC50 (Histone deacetylase 2) | GI50 (HCT-116) | GI50 (MCF7) | GI50 (MDA-MB-231) | GI50 (MOLT-4) | GI50 (HuT78) | GI50 at 70 h [1] | Activity [2]
1 | CCOC(=O)NCCCC(=O)Nc1ccc(CO[Si](C)(C)C(C)(C)C)cc1 | > 1 µM | > 50 µM | 23.7 µM | > 50 µM | > 50 µM | > 50 µM | > 50 µM | 126%
2 | CCOC(=O)NCCCC(=O)NCCNC(=O)OC(C)(C)C | > 1 µM | > 50 µM | > 50 µM | > 50 µM | > 50 µM | > 50 µM | > 50 µM | 95%
3 | CC(C)(C)CC(=O)NCCCC(=O)NCCc1ccccc1 | > 1 µM | > 50 µM | > 50 µM | > 50 µM | > 50 µM | > 50 µM | > 50 µM | 73%
4 | CCOC(=O)NCCCC(=O)Nc1nc(-c2cccc([N+](=O)[O-])c2)cs1 | > 1 µM | > 50 µM | > 50 µM | > 50 µM | > 50 µM | > 50 µM | > 50 µM | 58%
5 | C=CCOC(=O)NCCCC(=O)NCCc1ccccc1 | > 1 µM | > 50 µM | > 50 µM | > 50 µM | > 50 µM | > 50 µM | > 50 µM | 87%
6 | CCSC(=O)NCCCC(=O)NCCc1ccccc1 | > 1 µM | > 50 µM | > 50 µM | > 50 µM | > 50 µM | > 50 µM | > 50 µM | 76%
7 | O=C(CCCCCCC(=O)Nc1ccccc1)NO [VORINOSTAT] | – | – | 29.1 µM | – | – | – | – | –
8 | CCOC(=O)NCC(=O)NCCc1ccccc1 | > 1 µM | > 50 µM | > 50 µM | > 50 µM | > 50 µM | > 50 µM | > 50 µM | 86%
9 | CCOC(=S)NCCCC(=O)NCCc1ccccc1 | > 1 µM | > 50 µM | > 50 µM | > 50 µM | > 50 µM | > 50 µM | > 50 µM | 105%
10 | CCOC(=O)NCCC(=O)NCCc1ccccc1 | > 1 µM | > 50 µM | > 50 µM | > 50 µM | > 50 µM | > 50 µM | > 50 µM | 91%
11 | O=C(CCCNC(=O)N1CCCC1=O)NCCc1ccccc1 | > 1 µM | > 50 µM | > 50 µM | > 50 µM | > 50 µM | > 50 µM | > 50 µM | 95%
12 | CCOC(=O)NCCc1ccccc1 | > 1 µM | > 50 µM | > 50 µM | > 50 µM | > 50 µM | > 50 µM | > 50 µM | 90%
13 | CC(C)(C)OC(=O)NCCCC(=O)NCCc1ccccc1 | > 1 µM | > 50 µM | > 50 µM | > 50 µM | > 50 µM | > 50 µM | > 50 µM | 82%
14 | CCOC(=O)NCCCCC(=O)NCc1ccccc1 | > 1 µM | > 50 µM | > 50 µM | > 50 µM | > 50 µM | > 50 µM | > 50 µM | 93%
15 | COc1cccc2c1C(=O)c1c(O)c3c(c(O)c1C2=O)C[C@@](O)(C(=O)CO)C[C@@H]3O[C@H]1C[C@H](N)[C@H](O)[C@H](C)O1 [DOXORUBICIN] | – | 21.4 µM | – | 10.7 µM | – | – | – | –
